The list is not random: actives were taken first. Their share in the collection is about 1.3%.
NR2E3 ag-1: activates human NR2E3 receptor; hit rate 0.35% among 360,000; inhibition of corepressor binding, % at 3.98 µM; Q9Y5X4; CHO-S Gal4-NCOR/VP16-NR2E3 two-hybrid, luciferase;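 active = inhibition above the mean of all tested compounds plus 3 SD, cut at about 70% in these data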;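 note: 0% = DMSO with NR2E3 transfected cells and 100% = cells lacking NR2E3 construct; higher means lower luciferase signal from less NR2E3 corepressor binding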
Target sequence (Q9Y5X4 whole entry, looked up, the tested form may be a part): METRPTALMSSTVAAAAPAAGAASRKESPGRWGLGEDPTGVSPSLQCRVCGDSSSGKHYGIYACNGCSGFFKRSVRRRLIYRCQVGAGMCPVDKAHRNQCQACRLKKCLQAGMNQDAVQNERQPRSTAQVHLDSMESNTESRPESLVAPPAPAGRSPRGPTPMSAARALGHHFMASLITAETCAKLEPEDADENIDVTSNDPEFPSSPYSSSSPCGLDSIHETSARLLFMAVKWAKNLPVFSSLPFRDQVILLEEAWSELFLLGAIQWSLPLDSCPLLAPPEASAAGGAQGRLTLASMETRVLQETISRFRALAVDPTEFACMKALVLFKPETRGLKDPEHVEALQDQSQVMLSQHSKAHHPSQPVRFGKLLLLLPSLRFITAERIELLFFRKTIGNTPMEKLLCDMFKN
JMJD2C inh: inhibitors of human GASC-1 (JMJD2C) demethylase; Q9H3R0; GST-JMJD2C(1-420) H3K9me3 demethylation, DELFIA europium; inhibition, % at 2.35 µM; hit rate 0.069% among 330,000; AID 2099;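 active = more than half of a compound's replicate wells show inhibition beyond 50%, single wells judged on their own value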;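 note: signal counts dimethyl H3K9 product captured on neutravidin plate; 0% = median of DMSO wells and 100% = 0.3 times that DMSO median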
PGE2 EP2 inh: inhibitors of human EP2 prostaglandin E2 receptor; P43116; C6 glioma cells expressing human EP2, cAMP TR-FRET; cells stimulated with saturating PGE2; inhibition, % at 25 µM; hit rate 0.52% among 260,000; AID 1422;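 active = percent inhibition above 40 after rounding to a whole number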;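 note: rat C6 glioma host cells with rolipram phosphodiesterase inhibitor present; the protocol text gives 20 µM as final concentration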
NR2E3 ag-2: NR2E3 (human) agonism. GST-NR2E3/biotin-RetCOR TR-FRET, 1536-well. inhibition of corepressor binding, % at 4.78 µM. hit rate 0.12% among 320,000;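 active = percent inhibition above the cutoff of mean plus 3 SD of all tested compounds, set per screening campaign, cut at about 20% in these data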;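 note: 0% = DMSO wells and 100% = biotin wells as full block of FRET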
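Material – GST-tagged NR2E3 plus biotinylated RetCOR corepressor · Quantity – NR2E3 fusion 1.35 nM · Times – 5 h incubation at 4 °C · Medium – pH 7.5 Tris-based buffer · Technique – TR-FRET, Eu(K)-anti-GST donor, streptavidin-D2 acceptor, ex 340, em 617/671 nm · Benchmarks – high control biotin, low control 0.6% DMSO · Format – 1536-well plates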
EP2 modulator: EP2 receptor (human) modulation; induction, % at 25 µM; P43116; hit rate 0.83% among 260,000; EP2-expressing cells, cAMP HTRF FRET, PGE2 co-stimulation;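 active = compounds whose cAMP rise, as percent of the full-agonist control response, exceeds 60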;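 note: rat C6 glioma line stably carrying human EP2 under a CMV promoter; the protocol text gives 20 µM as final concentration; 100% = response of wells given 1 µM PGE2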
Furin inhibitor: human furin inhibition | hit rate 0.061% among 220,000 | purified furin, fluorogenic substrate cleavage | P09958 | inhibition, % at 20 µM or 30 µM; in the data active = inhibition above about 25%
EP2 cAMP induct: human EP2 receptor cAMP induction, negative in counter-screens. hit rate 47% among 1,300. C6 glioma EP2 cells, cAMP HTRF induction; plus low (about EC15) PGE2 agonist. shares compounds with EP2 modulator. calls only at 20 µM (by protocol);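 active = cAMP induction above 50% in the main assay while under 30% in all four parallel counter assays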;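 note: rat C6 glioma cells stably expressing human EP2 receptor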
* marks the source's active call; other numbers are inactive results; i = inactive; · = no result given; + = active, no number.

SMILES	NR2E3 ag-1	JMJD2C inh	PGE2 EP2 inh	NR2E3 ag-2	EP2 modulator	Furin inhibitor	EP2 cAMP induct
CCc1nc2ccccc2n1CC(=O)N[C@H](CC)Cn1nc(-c2cccs2)ccc1=O	·	·	·	·	1	·	·
CN(C)S(=O)(=O)N1CCC(Oc2ccc(C(=O)NC3CCCCC3)cc2)CC1	-14	-22	7	-1	-11	-12	·
Cc1cc(-c2cnc(C)nc2C2CCN(C(=O)N3CCCC3)CC2)on1	·	·	·	·	16	·	·
C/C(=N\NC(=O)C1CCCN(S(=O)(=O)c2ccccc2)C1)c1ccccn1 (stereo unspecified)	-4	11	15	-1	-2	-17	·
O=C(/C(=C/O)N=Nc1ccccc1Cl)c1ccccc1	-42	11	5	4	69*	-14	+
COC(=O)c1c(NC(=O)Cc2cccs2)sc(C)c1C	-6	2	6	0	56	-6	i
C=C(C)Cn1c(SCC(=O)Nc2ccc(C)cc2)nc2sc3c(c2c1=O)CCCC3	·	·	5	·	25	·	·
Nc1cc(Cl)ccc1Oc1ccc(Cl)cc1	-6	6	0	0	66*	-7	i
COc1c(Cl)c(=O)oc2ccc(Cl)cc12	-3	·	·	·	·	·	·
c1ccc(C2Nc3ccccc3Oc3ccccc32)cc1 (stereo unspecified)	-13	14	27	1	81*	3	i
CC1(C)CC(=O)C(C=Nc2ccccc2)=C(O)C1	-17	3	10	-3	-3	11	·
COc1ccc(C2=NN(C(=O)c3cccs3)C(O)(C(F)(F)F)C2)cc1 (stereo unspecified)	-3	-7	3	-1	98*	-25	+
CCn1c2ccccc2c2cc([N+](=O)[O-])ccc21	-1	-44	4	-2	77*	-10	+
O=C(Cc1ccccc1)Nc1ccccc1N1CCN(c2ccccc2)CC1	34	12	5	-3	72*	-20	+
COc1ccc(Cl)cc1NC(=O)c1cc(-c2ccc(C)cc2)on1	·	·	4	·	-1	·	·
COc1ccc(N2CCN(C(=O)C3CCCN(S(=O)(=O)c4ccc5c(c4)oc(=O)n5C)C3)CC2)cc1 (stereo unspecified)	10	4	·	0	·	·	·
O=C(COC(=O)c1ccc(S(=O)(=O)N2CCCC2)cc1)Nc1ccc(F)cc1F	-7	-14	4	6	87*	-17	i
C=CCSc1nc2ccccc2n1S(=O)(=O)c1ccc(Cl)cc1	-8	26	11	1	75*	-23	i
O=C(CSc1nnc(-c2ccc(Cl)cc2)n1Cc1ccco1)c1cccs1	-9	-9	14	2	70*	-13	+
C/C(=N\N(Cc1ccccc1)c1ccccc1)c1cccnc1	5	-18	9	1	70*	-17	i
CC1=CC(C)(C)N(C(=O)c2ccccc2)c2ccccc21	-13	-4	4	-1	72*	-11	i
Cc1ccc2nc(Nc3ccc4[nH]c(=O)[nH]c4c3)c(-n3nc(C)cc3C)nc2c1	-23	9	7	2	86*	-12	i
COc1ccc2nc(NC(=O)CCCC(=O)O)sc2c1	·	·	6	·	-6	·	·
COc1cc(NC(=O)c2sc3nc4c(C)cccc4cc3c2N)cc(OC)c1	·	·	11	·	-39	·	·
CCOC(=O)c1cc(C#N)c(N2CCN(C(=O)c3ccccc3)CC2)nc1C(F)(F)F	9	-3	12	1	-4	2	·
SMILES	NR2E3 ag-1	JMJD2C inh	PGE2 EP2 inh	NR2E3 ag-2	EP2 modulator	Furin inhibitor	EP2 cAMP induct
COC(=O)c1ccc(C(=O)N2CCC(C(=O)c3nc4ccccc4s3)CC2)s1	·	·	·	·	-151	·	·
CC(=O)c1ccc(S(=O)(=O)NCCCC(=O)NCCc2ccccn2)cc1	-1	10	0	2	71*	-14	i
O=C1C2C(c3ccccc3)C=CC(c3ccccc3)C2C(=O)N1c1ccncc1 (stereo unspecified)	-21	-5	1	1	65*	-7	i
CSc1nc(Oc2ccc(F)cc2)c2ccccc2n1	0	19	12	1	68*	-7	+
CCOc1ccc(S(=O)(=O)Nc2ccc(C(=O)N3CCCC3)cc2)cc1	17	9	·	5	·	·	·
CC(C)c1ccc(OCC(=O)Nc2cccc(NC(=O)c3cccs3)c2)cc1	·	·	5	·	-47	·	·
C=CCn1c(=O)c2c3c(sc2n2c(Nc4ccc(OC)cc4)nnc12)CCCC3	-7	0	12	-3	75*	-25	+
O=C(CN1CCC(O)(c2ccccn2)CC1)Nc1cccc(Cl)c1Cl	·	·	11	·	-25	·	·
Cc1ccc(S(=O)(=O)C(NC(=O)c2ccccc2)=C(Cl)Cl)cc1	22	0	5	0	·	-7	·
O=C(NCCS(=O)(=O)N1CCN(c2ccccc2)CC1)C12CC3CC(CC(C3)C1)C2	19	·	·	·	·	·	·
CCOc1ccc(C(=O)N(CC)Cc2cc3cc(C)ccc3[nH]c2=O)cc1	·	·	10	·	-42	·	·
COC(=O)c1c(NC(=O)Cc2cccs2)sc2c1CCCC2	-38	-3	14	2	55	-9	i
Cc1ccc(CN2C(=O)/C(=C\c3ccc(C(=O)NCc4cccnc4)cc3)Oc3ccccc32)cc1	·	4	13	1	85*	-34	+
CCOC(=O)Nc1sc2c(c1C(N)=O)CCC(C)C2 (stereo unspecified)	-9	-20	11	1	4	-30	·
O=C(CSc1nc(C2CC2)nc2ccccc12)NCc1cccs1	·	·	11	·	-25	·	·
c1ccc(-c2n[nH]nc2-c2ccccc2)cc1	-4	11	4	2	66*	-22	+
COc1ccc2c(c1)[C@@H]1[C@H](CO2)[C@H](c2ccccc2)[C@]2(C)C(=O)NCC(=O)N12	-33	4	·	0	·	·	·
CC1(CCC(=O)O)C(=O)CCC2C1CCC1(C)C2CCC1(C)O (stereo unspecified)	16	·	·	·	·	·	·
FC(F)(F)c1nc(=S)c2ccccc2[nH]1	-13	·	17	·	71*	-20	i
CCC1COC(c2cccn2Cc2ccc(Cl)cc2)=N1 (stereo unspecified)	-28	7	3	-1	65*	-5	i
COCCn1c(SCC(=O)c2ccc(F)cc2)nc2sc3c(c2c1=O)CCC3	·	·	8	·	-42	·	·
Cc1ccc2cc3c(nc2c1C)OCCN(C(=O)c1ccco1)C3	·	·	·	·	-19	·	·
CCCn1c(SCC(=O)Nc2sc(C)c(C)c2C(=O)OCC)nc2c1c(=O)n(C)c(=O)n2C	5	-10	11	7	52	-2	i
CC(=O)c1ccc(-n2c(C)ccc2-c2ccccc2)cc1	-22	-4	4	0	90*	-11	+

Screening results from PubChem.
